FLuc inh counter – Photinus pyralis luciferase inhibition counter-screen. P08659. ATPLite firefly luciferase biochemical luminescence, 10 min. AID 1006. 200,000 compounds, 1.5% hits. inhibition, % at 10 µM;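 active = inhibition above about 50% when tested at 10 µM, limit read from the data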
Target sequence (P08659 whole entry, looked up): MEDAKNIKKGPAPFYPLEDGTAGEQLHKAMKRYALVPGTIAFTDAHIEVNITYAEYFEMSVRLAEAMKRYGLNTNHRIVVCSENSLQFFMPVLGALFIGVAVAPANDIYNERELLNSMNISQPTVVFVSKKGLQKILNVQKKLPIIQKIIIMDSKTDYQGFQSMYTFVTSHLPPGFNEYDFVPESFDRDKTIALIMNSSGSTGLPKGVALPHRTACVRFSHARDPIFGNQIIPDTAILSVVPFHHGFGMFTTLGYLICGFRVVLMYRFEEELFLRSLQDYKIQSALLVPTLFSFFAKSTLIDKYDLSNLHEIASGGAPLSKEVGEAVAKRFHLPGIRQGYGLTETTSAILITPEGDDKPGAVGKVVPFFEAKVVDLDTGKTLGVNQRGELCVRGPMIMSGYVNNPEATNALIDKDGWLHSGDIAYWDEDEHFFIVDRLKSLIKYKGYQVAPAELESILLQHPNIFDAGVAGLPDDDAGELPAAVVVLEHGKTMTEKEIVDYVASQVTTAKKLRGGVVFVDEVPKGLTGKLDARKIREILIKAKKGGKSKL
FLuc act counter – firefly luciferase counter-screen for stimulation assays. P08659. ATPlite luciferase biochemical, luminescence, 10 min; 0 = ATP-free wells, 1 = DMSO control. activation factor at 10 µM. 200,000 tested, under 10 active;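 active = luciferase activation factor, scaled between plate controls, of at least 2 with compound at 10 µM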
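assay system = Luciferase/luciferin detection reagent, cell-free biochemical luciferase assay | also added = ATP substrate | times = 10 min post-reagent at room temperature | measured by = luminescence from luciferase reaction | measure = luciferase activation, seen as luminescence increase over controls | benchmarks = low control with PBS replacing ATP, high control enzyme plus ATP without compound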
NF-kB expr up – raises NF-kB expression in human neuronal cells | NF-kB reporter expression; hits give high values | fold change at 12.5 µM | 190,000 compounds, 1.6% hits; in the data active = fold change above about 3.3
APP 5'UTR act – APP 5'UTR luciferase reporter activation | SH-SY5Y APP 5'UTR luciferase reporter, luminescence; zero percent = DMSO vehicle wells | AID 1276 | activation, % at 2 µM | 190,000 compounds, 1% hits;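 active = activation above a set limit, based on mean plus 3 SD of controls, cut at about 140% in these data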
STAT1 activator – increases IFN-gamma driven STAT1 reporter signal | 200,000 compounds, 2.6% hits | AID 932 | NIH 3T3 STAT1-luciferase reporter, luminescence; 100% = IFN-gamma alone, no compound | activation (% of control), % at 5.5 µM;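 active = activation above the screen-wide mean activation plus 3 SD, cut at about 130% in these data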;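 also: raw ratio to IFN-gamma control signal so 100% means no change and 0% no light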
* = called active by the depositor; . = no result given. Most compounds without a hit are left out; they make up all but 4.1% or so of the library.

SMILES	FLuc inh counter	FLuc act counter	NF-kB expr up	APP 5'UTR act	STAT1 activator
CCOc1ccc(Nc2nc3ccccc3n3nnnc23)cc1	-1	1	1.1	50	113
CCOC(=O)C1(Cc2ccccc2)CCCN(CCO)C1 (stereo unspecified)	-8	1.1	1.3	9	104
Cc1ccc(NC(=O)c2cc3ccccc3o2)cc1S(=O)(=O)N(C)C	72*	0.3	5.2*	49	143*
COC(=O)c1[nH]c2ccc(Br)cc2c1NC(=O)CN1CCN(C2CCCCC2)CC1	-7	1.1	4*	8	90
COc1cccc(NC(=O)C(=O)N2CCOCC2)c1	15	0.8	2.6	.	136*
O=C(Nc1ccccc1)c1cc2n(n1)C(C(F)(F)F)CC(C1CC1)N2 (stereo unspecified)	0	1	2.3	86	142*
CCOCCCNC(C(=O)Nc1ccc(OC)c(Cl)c1)c1ccccc1 (stereo unspecified)	-4	1	1	169*	100
Cc1nn(C)c(C)c1/C=C/C(=O)c1ccccc1	14	0.9	2.1	51	104
COc1cc(C(c2sc3nc(C)nn3c2O)N2CCC3(CC2)OCCO3)cc(OC)c1OC (stereo unspecified)	2	1	1	2	109
COc1ccccc1Oc1ccc(N/C=C/C(=O)c2ccco2)cc1	32	0.7	5.2*	72	143*
Cc1nn(-c2ccccc2)c(C)c1/C=N/NC(=O)c1cc(-c2cccs2)[nH]n1	0	1	0.65	-93	101
O=C(O)CCC(=O)N1N=C(c2c(-c3ccccc3)c3cc(Cl)ccc3[nH]c2=O)CC1c1ccco1 (stereo unspecified)	-5	1.1	0.93	.	102
O=C(Nc1ccc2c(c1)OCO2)C1CCCN(S(=O)(=O)c2cccs2)C1 (stereo unspecified)	-9	1.1	1	-12	97
O=C(Cn1nnc(-c2cccs2)n1)NCc1cccs1	-4	1	1.2	-11	102
O=c1c2ccccc2nnn1CSc1ccc2c(c1)OCCO2	9	0.9	4.2*	113	146*
COc1ccc(C(=O)Nc2cc(OC)nc(OC)n2)cc1	76*	0.2	7.2*	140*	138*
Nc1nc2ccccc2n1C(=O)c1ccco1	43	0.6	3.1	131	139*
O=C(NCCN1CCOCC1)c1cc(-c2ccccc2)on1	-6	1.1	6.3*	29	110
CNS(=O)(=O)c1cccc(C(=O)OCc2csc(-c3ccccc3)n2)c1	1	1	1.1	17	112
Cc1cccc(NC(=O)c2ccc(N3CCCCC3)c([N+](=O)[O-])c2)n1	37	0.6	5.2*	159*	144*
c1ccc(CSCc2cn3ccsc3n2)cc1	1	1	8.9*	64	132*
CC(=O)Oc1ccc(C)cc1-n1nc2ccccc2n1	0	1	3.5*	104	115
CC1CCc2nc(NC(=O)C3COc4ccccc4O3)sc2C1 (stereo unspecified)	49	0.5	1.4	168*	55
O=C(NCCN1CCCCC1)c1cc(OCC(F)(F)F)ccc1OCC(F)(F)F	0	1	1.1	9	93
Cc1ccc(CC2CC(=O)N(c3nc4ccccc4s3)C2=O)cc1 (stereo unspecified)	-1	1	1.2	15	105
SMILES	FLuc inh counter	FLuc act counter	NF-kB expr up	APP 5'UTR act	STAT1 activator
c1ccc(CCNc2nc(-c3ccccn3)cs2)cc1	25	0.8	4.1*	122	142*
COC(=O)c1sc(NC(=O)/C=C/c2ccc(C)cc2)nc1C	0	1	1.2	30	104
CC(C)c1ccc(OCC(=O)NC2=NCCS2)cc1	57*	0.4	1.5	26	126
CN(C)c1ccc(NC(=O)/C=C/c2ccccc2Cl)cc1	64*	0.4	1.9	111	149*
Cc1ccc(S(=O)(=O)Nc2nc3ccccc3s2)cc1	-6	1.1	0.91	8	96
CCOC(=O)CC(=O)CSc1nc2c(cc1C#N)CCCCC2	4	1	4.6*	126	141*
COc1ccc(N=CC2=C(O)CC(C)(C)CC2=O)cc1	8	0.9	1.1	9	133*
CS(=O)(=O)Cc1nc2ccccc2oc1=O	-8	1.1	4.7*	-12	95
OC1CCC(NC(=S)Nc2ccc(SC(F)F)cc2)CC1 (stereo unspecified)	20	0.8	0.87	46	129*
CCCN1C(=O)S/C(=C\c2ccc(N3CCOCC3)cc2C)C1=O	16	0.8	0.95	14	119
NC(=O)C1CCN(c2ncnc3c(-c4ccccc4)nsc23)CC1	14	0.9	2.6	21	139*
O=C(CSc1cccc[n+]1[O-])c1cc2ccccc2o1	-1	1	4.2*	31	112
CC(=O)n1c2c(c3ccccc31)OC(N)=C(C#N)C2c1ccc(C(C)C)cc1 (stereo unspecified)	-5	1.1	0.61	48	129*
CC(/C=N/NC(=O)c1ccncc1)=C\c1ccccc1	61*	0.4	1.4	10	104
O=C1c2ccccc2C(=O)N1CCOc1ccccc1	.	.	.	11	135*
O=C(Nc1ccccn1)c1ccc2c(c1)OCCO2	74*	0.3	4.2*	128	110
COc1ccc(OC)c(Nc2ncnc3c2cnn3-c2ccccc2)c1	-3	1	1.7	14	107
Nc1ccc2c(c1)COC2=O	4	1	2.8	38	127
C/C(=C/c1ccccc1)C(=O)N1CC(C)OC(C)C1 (stereo unspecified)	-2	1	1.1	29	104
COC(=O)c1[nH]c2cc(C)ccc2c1NC(=O)CN1CCN(C(=O)c2ccco2)CC1	-4	1	0.94	-2	93
Cc1ccc(-n2c(C)csc2=N)cc1	59*	0.4	3.5*	113	125
CCCNC(=O)c1oc2ccc3c(c2c1C)C(=O)CC(C)(C)O3	76*	0.2	5.1*	190*	145*
NC(N)=N/N=C/c1ccc(OCc2ccc(Cl)cc2)cc1	7	0.9	6*	111	112
O=C(/C=C\Nc1ccccn1)c1ccc(Cl)cc1	91*	0.1	1.8	175*	50
O=C(O)CCC(=O)N1CCN(c2ccc(C(=O)c3ccc(F)cc3)cc2)CC1	-6	1.1	1.2	13	98
SMILES	FLuc inh counter	FLuc act counter	NF-kB expr up	APP 5'UTR act	STAT1 activator
CS(=O)(=O)NCc1ccc(C(=O)NCCOc2ccccc2)cc1	-4	1	2	74	115
C=CCn1c(C)cc(C(=O)COC(=O)[C@@H](NC(=O)c2ccccc2Cl)C(C)C)c1C	96*	0	0.99	101	80
O=C(C[n+]1cccc2ccccc21)c1ccccc1	-6	1.1	0.88	10	95
CCCc1ccc(-c2cc(C(=O)NC3=NCCS3)c3ccccc3n2)cc1	85*	0.2	2.9	104	114
Cc1ccc(Nc2ncccc2C(=O)O)cc1C	9	0.9	1.6	7	115
C=CCn1c(=N)n(CC(=O)OC)c2ccccc21	-1	1	0.87	6	90
S=C(NCC1CCCO1)Nc1ccc(Cl)cc1 (stereo unspecified)	8	0.9	1.4	-7	113
Cc1ccc(NC(=O)c2ccc(OC(=O)c3cc4ccccc4o3)cc2)cc1	-2	1	1.9	38	134*
